# According to the EternaBench riboswitch data:
# Legend:
# MS2 coat protein [1] = assay: apparent Kd, MS2 coat protein; higher = weaker binding; RNA-MaP array; tryptophan 2.4 mM where present
# In short: (§1)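 In 100 mM Tris-HCl pH 7.5, 80 mM KCl, 4 mM MgCl2, BSA, DTT, yeast tRNA and Tween-20, SNAP-549-labelled MS2 coat protein was titrated from 0.7 or 1.5 nM, doubling to 3 µM, over designs transcribed by stalled E. coli RNA polymerase on Illumina sequencing-chip clusters. This was done first without ligand, then with ligand held constant. After green signal was normalised to red-channel RNA signal and control-cluster median Fmax, the apparent Kd was taken as the median of filtered per-cluster binding-curve fits.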
# MS2 coat protein [2] = assay: apparent Kd, MS2 coat protein; higher = weaker binding; RNA-MaP array; theophylline 2 mM where present
# In short: as §1
# [3] = designed as: ON switch for tryptophan, no ligand
# [4] = ligand present: tryptophan, designed as: ON switch for tryptophan
# [5] = designed as: OFF switch for tryptophan, no ligand
# [6] = ligand present: tryptophan, designed as: OFF switch for tryptophan
# [7] = designed as: ON switch for theophylline, no ligand
# [8] = ligand present: theophylline, designed as: ON switch for theophylline
# [9] = designed as: OFF switch for theophylline, no ligand
# [10] = ligand present: theophylline, designed as: OFF switch for theophylline
Sequence,apparent Kd (MS2 coat protein [2]; [7]) [nM],apparent Kd (MS2 coat protein [2]; [8]) [nM],apparent Kd (MS2 coat protein [2]; [9]) [nM],apparent Kd (MS2 coat protein [2]; [10]) [nM],other results
AACACAUGAGGAUCACCCAUGUUCUCGUGUCGAGGACCGGUACGGCCGCCACUCGGUUCUCGCGAGGAUGGUCAAAGACUAUCCA,,,,,apparent Kd (MS2 coat protein [1]; [3]): 47.7 nM; apparent Kd (MS2 coat protein [1]; [4]): 42 nM
AAGACAUGAGGAUCACCCAUGUCGUGUGAACGAGGACCGGUACGGCCGCCACUCGUUUGAAAAUAAACGAAUGCGGCCUGGGAAA,,,,,apparent Kd (MS2 coat protein [1]; [5]): 11 nM; apparent Kd (MS2 coat protein [1]; [6]): 14.2 nM
AAUAAACAUGAGGAUCACCCAUGUAGGGUGCGAGGACCGGUACGGCCGCCACUCGGGUGAAAACAUGAGGAUCACCCAUGUAAAA,,,,,apparent Kd (MS2 coat protein [1]; [5]): 200 nM; apparent Kd (MS2 coat protein [1]; [6]): 363 nM
AAUAAUAAGAAUAACGUACCAGGUGAUCAACGAGGACCGGUACGGCCGCCACUCGAAACAUGAGGAUCACCCAUGUAAUAACAAU,,,,,apparent Kd (MS2 coat protein [1]; [5]): 83.4 nM; apparent Kd (MS2 coat protein [1]; [6]): 58.3 nM
AAUCAUGGAAACAUGACAUGAGGAUUACUCCGAGGACCGGUACGGCCGCCACUCGCGAGGAGGCGGACAUGAGGAUCACCCAUGU,,,,,apparent Kd (MS2 coat protein [1]; [3]): 185 nM; apparent Kd (MS2 coat protein [1]; [4]): 40.2 nM
AAUGUGAAGGCGGCCGCCACUGAUAAUAGACAUGAGGAUCACCCAUGUAUAAAUCCUCAAUAAGACAGGACCGGGCCAUCUACGU,,,,,apparent Kd (MS2 coat protein [1]; [5]): 105 nM; apparent Kd (MS2 coat protein [1]; [6]): 123 nM
AAUUAUCAGUCGGCCGCCACUGACACAUGAGGAUCACCCAUGUAAUAUGGGUAAAAUUAACUGAACAGGACCGGGACAAAUGCUA,,,,,apparent Kd (MS2 coat protein [1]; [3]): 381 nM; apparent Kd (MS2 coat protein [1]; [4]): 649 nM
ACGCCCGCCUCACAUGAGGAUCACCCAUGUCGAGGACCGGUACGGCCGCCACUCGUCGUCGGUAAUACGGGCGUUGAAUAAUAUA,,,,,apparent Kd (MS2 coat protein [1]; [5]): 11.5 nM; apparent Kd (MS2 coat protein [1]; [6]): 49.7 nM
ACGUUGUAGUCGGCCGCCACUGUUUUCAUGUUCAACAUGAGGAUCACCCAUGUACCUUUUUUUAUCAGGACCGGGACGUAUUCGA,,,,,apparent Kd (MS2 coat protein [1]; [3]): 93.2 nM; apparent Kd (MS2 coat protein [1]; [4]): 40.7 nM
AGAUUCGACACGGCCGCCACUCGUGACGGAUUUCCGAGUGUCGAACAUGAGGAUCACCCAUGUCCGAGGACCGGGUGUUGAGUCU,,,,,apparent Kd (MS2 coat protein [1]; [5]): 34.1 nM; apparent Kd (MS2 coat protein [1]; [6]): 522 nM
AGAUUCGACACGGCCGCCACUUGGAGUGGCUGCUAGCAUGUUACACAUGAGGAUCACCCAUGUCUAAGGACCGGGUGUUGAGUCU,,,,,apparent Kd (MS2 coat protein [1]; [5]): 41.1 nM; apparent Kd (MS2 coat protein [1]; [6]): 216 nM
AGAUUCGACACGGCCGCCACUUUCAGUGGCUGGUGUCAUGGUGCACAUGAGGAUCACCCAUGUGGAAGGACCGGGUGUUGAGUCU,,,,,apparent Kd (MS2 coat protein [1]; [5]): 12.2 nM; apparent Kd (MS2 coat protein [1]; [6]): 58.4 nM
AGCAACAAGUCGGCCGCCACUCAAUAAACAUGAGGAUCACCCAUGUAAAUAACAUGAUAAUAAUAGAGGACCGGGACAGUUGCAU,,,,,apparent Kd (MS2 coat protein [1]; [3]): 14.4 nM; apparent Kd (MS2 coat protein [1]; [4]): 13 nM
AGCACAUGAGGAUCACCCAUGUGUCGGUACCGAGGACCGGUACGGCCGCCACUCGCAGGACAUGAGGAUCACCCAUGUGCCGCCG,,,,,apparent Kd (MS2 coat protein [1]; [3]): 25.1 nM; apparent Kd (MS2 coat protein [1]; [4]): 25.4 nM
AGCGCGGUGAUGGUAGCCGGACGCUAGGUACGAGGACCGGUACGGCCGCCACUCGGAGUCCUACGACAUGAGGAUCACCCAUGUA,,,,,apparent Kd (MS2 coat protein [1]; [3]): 99.3 nM; apparent Kd (MS2 coat protein [1]; [4]): 46.8 nM
AUAAUUGGGUUAAUUAGUUUUAGGUCCAGUCGAGGACCGGUACGGCCGCCACUCGUUCCGAGAUACAUGAGGAUCACCCAUGUUA,,,,,apparent Kd (MS2 coat protein [1]; [5]): 32.9 nM; apparent Kd (MS2 coat protein [1]; [6]): 34.1 nM
GGUGGUGGGACGGAUACCAGCCACCGCGGCAACGCAACAUGAGGAUCACCCAUGUUGGGUGGCCCUUGGCAGCUGUCCUGCGGCG,13.9,13.1,,,
GGUGGUGUGACGGAUACCAGCCACCGCGGCAACGCAACAUGAGGAUCACCCAUGUUGGGUGGCCCUUGGCAGCUGUCGUGCGGCG,96.5,84.7,,,
GUUAUGGACCUGGAUACCAGCUGGUACAAGGGCGGUCUACAUGAGGAUCACCCAUGUGUCAGCCCUUGGCAGCCAGCAACCCACU,,,9.88,11.4,
UAAUAUCACAUAUUAUGGGUGUAAUGUGAUACCAGCUAGGAAACUAGCCCUUGGCAGCACAUGAGGAUCACCCAUGUAAGCUGUA,,,77.9,49.7,

Sequence,apparent Kd (MS2 coat protein [2]; [7]) [nM],apparent Kd (MS2 coat protein [2]; [8]) [nM],apparent Kd (MS2 coat protein [2]; [9]) [nM],apparent Kd (MS2 coat protein [2]; [10]) [nM],other results
UAUACAUGGGAUACCAUGGAUCCGAGUGAUACCAGCUAUCCGAAUAGCCCUUGGCAGCACAGUACAUGAGGAUCACCCAUGUAUA,27.5,33,,,
UAUAUAUAAAUUGAUACCAGCGAGAAAACAUGAGGAUCACCCAUGUUCGCCCAUGUUAAGCGCCCUUGGCAGCAAUAUUAUUAUU,,,24.5,73,
UCACGACGCAUGGAUACCAGCGACAUGAGGAUCACCCAUGUAUGAGGAUCAGCCAUGUUAUGCCCUUGGCAGCCACGAAGGUCAU,,,14.1,64.1,
UCAUUUGAGUGAGAUGUAAGGUAUCAUGAUACCAGUAGAUAAUUAUACCCUUGGCAGCAUGACAUGAGGAUCACCCAUGUACAUG,,,11.1,10.3,
UCGGCAGUGAACGAUACCAGCGUCACGUGGCCGGUGGUCACAUGAGGAUCACCCAUGUAACGCCCUUGGCAGCGUGCGCGUACCG,,,23.9,129,
UCGUGUGUUUCGGAUACCAGUGAAAUCGAUACAUGAGGAUCACCCAUGUGAGAGGAUGUACACCCUUGGCAGCUGGCUGUUGCGG,42.4,42.6,,,
UCGUGUGUUUCGGAUACCAGUGAAAUCGAUACAUGAGGAUCACCCAUGUGAGAGGAUGUACACCCUUGGCAGCUGUCUGUAGCGG,48.9,37.4,,,
UGAACAUGAGGAUCACCCAUGUAGUCAGAUACCAGACACUGCAUGGUCCCUUGGCAGCUGAAGAGCGUUUGCCAAAUAACGUUCA,162,567,,,
UGACAUUGCUGCGAUACCAGACAUGAGGAUCACCCAUGUGCCAAAUAAACGUACAUAAAUGUCCCUUGGCAGCGCAGCAAUGUCU,,,64.4,752,
UGCUGACAAGGACAUGGAUGAUCAGCUGAUACCAGCCUGGAAACAGGCCCUUGGCAGCAGCACAUGAGGAUCACCCAUGUAAUAA,,,33.7,66.3,
UGUAACAUGAGGAUCACCCAUGUAAGUGAUACCAGAUAAGUAGUAGUCCCUUGGCAGCAUAUUGGGAAAGUGUAUAGUCUAUACG,52.8,65.1,,,
UGUAACAUGAGGAUCACCCAUGUAAGUGAUACCAGAUAAGUAGUAGUCCCUUGGCAGCAUAUUGGGAAAGUGUAUAGUCUAUAUU,57.2,55.6,,,
UGUAACAUGAGGAUCACCCAUGUAAGUGAUACCAGAUAAGUAGUAGUCCCUUGGCAGCAUAUUGGGAAAGUGUAUAGUGUAUAUG,53.3,61.7,,,
UGUCUAGUAAUCGAUACCAGCUACAUGAGGAUCACCCAUGUAGUUCGAACGGCCGCAUGUAGCCCUUGGCAGCGAAUAGUUACAU,,,18.9,52.7,
UUAUUUAUAUUAGAUACCAGUUUAAUGGCCGCAAAUCCUGACAUGAGGAUCACCCAUGUAAGCCCUUGGCAGCUGGUAUGGGUUU,,,19.3,20.7,
UUGGUAGGACAGCUCAUAUAAGCAUGUGAUACCAGCUAGAAAACUAGCCCUUGGCAGCACUUUACAUGAGGAUCACCCAUGUCCC,,,165,460,
UUUACAUGAGGAUCACCCAUGUGCCAUGAUACCAGACAUGAAAAUGUCCCUUGGCAGCAUGAAUAAUCCUCGUCGGGAAACCGAC,140,544,,,
UUUGAUAGGACAGAUACCAGCGUGUUAUAAAACAUGAGGAUCACCCAUGUAGUGAUCAAGCGCCCUUGGCAGCUGGUUUGUUAGG,188,323,,,
UUUUAAAGCAUGGCGUAUCGGAAAACCGAUACCAGUACAGAAAUGUACCCUUGGCAGCGGCAUUUUACAUGAGGAUCACCCAUGU,,,14,40.3,
UUUUAACAUGAGGAUCACCCAUGUAAUGAUACCAGAGACGAAAGUCUCCCUUGGCAGCAUAUAUCAUUACUCAUAGGAAACUAUG,17.5,16,,,
